# High-throughput results as filed in PubChem.
# Rows were chosen to be rich in hits. Some 4.1% of all compounds tested hit in one or more screens of this group.
# MC4R antagonist: MC4R antagonists of cAMP signaling, primary screen, cell-based, TR-FRET, antagonist arm of biased-ligand search; Melanocortin receptor 4 (Homo sapiens), P32245; inhibition, % at 6.5 µM; MC4R-expressing cells, MTII-stimulated cAMP, LANCE TR-FRET; 0.48% of 360,000 active; AID 540295, 2011;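 active means inhibition above its plate's cutoff, the mean of tested wells on that plate plus 3 SD, cut at about 29% in these data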
# Target sequence (P32245 whole entry, looked up): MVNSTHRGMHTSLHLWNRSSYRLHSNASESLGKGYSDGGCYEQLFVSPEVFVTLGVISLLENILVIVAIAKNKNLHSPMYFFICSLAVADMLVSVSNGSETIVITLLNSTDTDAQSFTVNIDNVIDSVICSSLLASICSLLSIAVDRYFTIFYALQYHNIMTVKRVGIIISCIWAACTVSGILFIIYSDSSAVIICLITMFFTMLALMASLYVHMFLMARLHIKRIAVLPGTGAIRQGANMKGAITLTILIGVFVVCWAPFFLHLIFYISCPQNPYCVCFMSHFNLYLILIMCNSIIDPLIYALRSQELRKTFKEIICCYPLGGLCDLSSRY
#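 system = U2OS cells with stable human MC4R expression | also added = Melanotan II challenge after compound preincubation | dosing = one concentration, 6.5 µM nominal | incubation = compound 30 min, challenge 1 h, detection 1 h | measured by = TR-FRET with Eu-cAMP and labeled anti-cAMP, 671 nm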
# MPTP block: mitochondrial permeability transition pore inhibitors, primary screen, biochemical, isolated mouse mitochondria, absorbance. inhibition, % at 10 µM. 1.4% of 360,000 active. Ca2+ swelling absorbance, 30 min;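 active means inhibition of 50% or more, scaled per plate between neutral and stimulator controls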
# ATG4B inh: ATG4B protease inhibitors, primary screen, biochemical, fluorescence, uHTS | 0.51% of 340,000 active | Cysteine protease ATG4B (Homo sapiens), Q9Y4P1 | inhibition, % at 8.33 µM | ATG4B cleavage of LC3-PLA2, NBD-HPC fluorescence, 1 h; in the data active means inhibition above about 40%
# SMARCA2 act: SMARCA2 (BRM) function activators, primary screen, cell-based, luminescence, high throughput; MG213 cells, MMTV-luciferase reporter, dexamethasone, overnight; activation, % at 9.1 µM; 1% of 370,000 active; AID 652017, 2013; in the data active means activation above about 7.8%
# MC4R ag barr: MC4R agonists recruiting beta-arrestin, primary screen, cell-based, luminescence, agonist arm of biased-ligand search; U2OS MC4R beta-arrestin complementation; percent of melanotan II response, DMSO zero; activation, % at 8.9 µM; 0.98% of 360,000 active; AID 540308, 2011;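 active means activation above a per-plate cutoff, the mean activation of sample wells on that plate plus 3 SD, cut at about 8% in these data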
# SMARCA2 conf: SMARCA2 (BRM) function activators, confirmation, cell-based, luminescence, triplicate; MG213 cells, MMTV-luciferase with dexamethasone, overnight; MG213 cells expressing E1A, Rb sequestered; DMSO wells 0%, reference activator 100%; shares compounds with SMARCA2 act; activation, % at 9.1 µM; 30% of 3,500 active;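 active means activation above its plate's cutoff, the mean activation of tested wells plus 3 SD, cut at about 7.9% in these data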
# GAL4-VP16 Luc: GAL4-VP16 luciferase reporter activation, counter-screen for SMARCA2 (BRM) activator project, cell-based, pG5luc, luminescence, high throughput. HEK293 GAL4-VP16 pG5luc reporter; scaled: DMSO wells 0%, SAHA wells 100%. activation, % at 9.1 µM. shares compounds with SMARCA2 act. 41% of 3,500 active;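 active means activation above the solvent-only control well mean plus 3 SD, averaged across control plates, cut at about 5.2% in these data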
# Hits are given with their value; n = inactive; x = no result given.
SMILES,MC4R antagonist,MPTP block,ATG4B inh,SMARCA2 act,MC4R ag barr,SMARCA2 conf,GAL4-VP16 Luc
Cc1ccccc1NC(=O)/C(C#N)=C/c1ccc[nH]1,n,n,n,9.5,n,n,5.3
CC(C)c1ccc(C(=O)NN2C(=O)C3CCCCC3C2=O)cc1 (stereo unspecified),n,n,n,13,n,9.3,8.5
CC(CN(C)C)CN1c2ccccc2CCc2ccccc21 (stereo unspecified),n,n,n,8.2,n,n,n
CCn1cnc2sc(C(=O)Oc3cccc(C)c3)c(C)c2c1=O,n,n,n,11,n,n,n
Cc1ccccc1C1NS(=O)(=O)N=C1N (stereo unspecified),n,n,n,8.0,n,n,n
COc1ccccc1NC(=S)NCCSc1ccc(C)cc1,n,n,n,n,n,x,x
COC1=C[C@H](C(=O)NCCNC(C)=O)[C@@]2(C)Cc3ccccc3[C@H]2CC1=O,x,x,x,n,x,x,x
CCOC(=O)N1CCN(S(=O)(=O)c2ccc(C(=O)Nc3sc4c(c3C#N)CCC4)cc2)CC1,n,n,n,11,n,n,n
CCCOc1ccc(-c2nnc(N)s2)cc1,n,n,n,9.6,n,11,8.0
COc1ccc(C(C)=O)cc1CN1C(=O)NC2(CCCCCCC2)C1=O,n,n,n,11,n,n,n
Cc1ccc(OCCCCCCN2CCNCC2)c(Br)c1,n,n,n,11,n,n,9.7
COc1ccc2noc3c2c1C(=O)c1ccccc1-3,n,n,n,16,n,8.4,n
Cc1nc2ccccc2cc1C(=O)NCc1ccccc1,n,n,n,n,n,x,x
CCOC(=O)c1sc(NC(=O)c2cncc(Br)c2)nc1C,x,x,x,10.0,x,n,9.3
COC(=O)[C@]12C[C@H](CC(=O)N3CCN(C(=O)C4CC4)CC3)C(=O)N(Cc3ccc(Cl)cc3Cl)C1=C[C@H](C(C)C)O[C@@H]2C1CC1,x,x,x,n,x,x,x
COc1cc(NC(=O)C2CCCN(S(=O)(=O)c3ccc(C)c(C)c3)C2)cc(OC)c1 (stereo unspecified),x,x,x,n,x,x,x
O=C(NCc1ccc(F)cc1)c1cc2c(s1)CCCC2,n,n,n,n,n,x,x
COc1cccc(CNC(=S)Nc2cc(C)ccc2C)c1,n,n,n,n,n,x,x
COc1cccc(-c2ccc3c(N)c(C(=O)NC4CC4)sc3n2)c1,n,n,n,13,n,n,8.5
COc1ccc2oc(C(=O)OCC(=O)N3CCC(C)CC3)c(C)c2c1,n,n,n,n,n,x,x
Cc1c(C(=O)N2CCCC2)c(S(=O)(=O)Nc2cccc(Br)c2)c(C)n1C,n,n,n,n,n,x,x
c1ccc(N=Nc2ccc(C3=NCCO3)cc2)cc1,n,n,x,10,n,9.2,9.8
Cc1cccc(N2CCN(C(=O)c3nn(C)c4c3CS(=O)(=O)c3ccccc3-4)CC2)c1C,n,n,n,10,n,n,n
COc1ccc(C(=O)c2sc(Nc3ccccc3F)nc2N)cc1,n,n,n,16,n,11,12
CCOC(=O)c1cnc2c(C(=O)OC)cccc2c1NCc1ccco1,n,n,n,8.0,n,n,n
SMILES,MC4R antagonist,MPTP block,ATG4B inh,SMARCA2 act,MC4R ag barr,SMARCA2 conf,GAL4-VP16 Luc
CC(=O)OC[C@H]1O[C@H](C#Cc2ccc(C(C)(C)C)cc2)C=C[C@H]1OC(=O)Nc1ccccc1,x,x,x,n,x,x,x
CCOC(=O)CNc1ccc(C(=O)OCC)cc1[N+](=O)[O-],n,n,n,n,n,x,x
COC(=O)C1CCc2c(ccc3c2CCCC3)C1=O (stereo unspecified),n,n,n,11,n,n,8.5
c1ccc(Nc2c3c(nc4ccccc24)CCC3)cc1,n,n,n,n,n,x,x
CCCCN1CC(COCc2ccccc2)Oc2cccc(NCc3cc(OC)c(OC)c(OC)c3)c2S1(=O)=O (stereo unspecified),x,x,x,n,x,x,x
COCCNC(=O)C[C@H]1CC[C@H]2[C@@H](COc3ccc(NC(=O)Nc4cccc(F)c4)cc3C(=O)N2C)O1,x,x,x,n,x,x,x
Cc1ccc(NC(=O)COc2coc(CN3CCc4ccccc43)cc2=O)c(C)c1,n,n,n,n,n,x,x
COC(=O)C1CN(Cc2ccc(F)cc2)CCS(=O)(=O)N1Cc1cn(Cc2ccccc2)nn1 (stereo unspecified),x,x,x,n,x,x,x
CC1CCCCC1N(C(=O)c1cc(C2CC2)on1)C1CCCCC1 (stereo unspecified),x,x,x,n,x,x,x
Cn1c(=O)c([N+](=O)[O-])c(NCCc2ccccc2)c2ccccc21,n,n,n,12,n,n,n
COC(=O)c1ccc(CC(=O)c2nc3ccccc3s2)cc1,n,n,n,10,n,8.8,6.9
COc1cc(OC)cc(C(=O)N(CCCN2C(=O)c3cccc4cccc(c34)C2=O)c2cccc(OC)c2)c1,n,n,n,n,n,x,x
COc1ccc(C2CC(c3ccc(Cl)cc3Cl)Nc3nc(N)nn32)cc1 (stereo unspecified),n,n,n,n,n,x,x
O=c1c(Br)c(N2CCCCC2)cnn1-c1ccccc1,n,n,n,8.7,n,9.8,9.0
CCOC(=O)Cn1cc(CN2CCS(=O)(=O)N(Cc3ccc(Cl)cc3)C(C(=O)OC)C2)nn1 (stereo unspecified),x,x,x,n,x,x,x
COc1cc(/C=C2\COC/C(=C\c3ccc(O)c(OC)c3)C2=O)ccc1O,n,n,n,13,n,n,n
Cc1ccc(-c2nc(NCCN(C)C)c3ccccc3n2)cc1,n,n,n,13,n,15,n
CCn1cc(C(=O)NC(C)C23CC4CC(CC(C4)C2)C3)cn1 (stereo unspecified),n,n,n,n,n,x,x
COC(=O)C1CN(C2CCCC2)CCS(=O)(=O)N1Cc1cn(Cc2ccc(Cl)cc2)nn1 (stereo unspecified),x,x,x,n,x,x,x
O=C(c1cccc(NC2=NC3CS(=O)(=O)CC3S2)c1)N1CCN(c2ccc(F)cc2)CC1 (stereo unspecified),n,n,n,8.2,n,n,n
CCOc1ccc(-n2c(SCC(=O)c3ccc4ccccc4c3)nnc2-c2ccc(OC)cc2)cc1,x,x,x,n,x,x,x
COc1ccc(N2CCN(CCCNC(=O)Cc3ccc(C(F)(F)F)cc3)CC2)cc1,x,x,x,n,x,x,x
Cn1nc(C(=O)Nc2ccc(Br)cc2)cc1C(=O)Nc1ccc(Br)cc1,n,n,n,n,n,x,x
O=C1/C(=C/c2ccc(N3CCOCC3)o2)SC(=Nc2ccccc2)N1CCc1c[nH]c2ccccc12,n,n,n,x,n,x,x
